Measurements reported in ChEMBL document CHEMBL4706607, “Anti-tubercular profile of new selenium-menadione conjugates against Mycobacterium tuberculosis H37Rv (ATCC 27294) strain and multidrug-resistant clinical isolates” (Eur J Med Chem, 2021).
In brackets after ≈: the same amount, converted by molar mass.

Legend:
[1] = system: Mycobacterium tuberculosis; experiment: Antimycobacterial activity against multidrug resistance Mycobacterium tuberculosis CDCT-27 clinical isolates assessed as reduction in bacterial growth by resazurin reduction microplate assay; format: functional
In short: (§1)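 REMA in Middlebrook 7H9 broth with 10% ADC. Compounds dissolved at 1 mg/mL in DMSO and diluted to 50 μg/mL in broth containing 5% DMSO. Ten-point two-fold dilutions gave 25.0 to 0.05 μg/mL. Growth and sterility controls on each plate. MIC was the lowest concentration preventing the blue-to-pink change.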

[2] = system: Mycobacterium tuberculosis; experiment: Antimycobacterial activity against multidrug resistance Mycobacterium tuberculosis CDCT-16 clinical isolates assessed as reduction in bacterial growth by resazurin reduction microplate assay; format: functional; in short: as §1

| Structure (SMILES) | MIC [1] [µM] | MIC [2] [µM] |
| --- | --- | --- |
| CCc1ccc(C(=O)[Se]CC2=C(C)C(=O)c3ccccc3C2=O)cc1 | > 10 | > 10 |
| CC1=C(C[Se]C(=O)c2ccccc2)C(=O)c2ccccc2C1=O | 0.8 (≈ 0.295 µg/mL) | 0.8 (≈ 0.295 µg/mL) |
| NNC(=O)c1ccncc1 [ISONIAZID] | 25 (≈ 3.43 µg/mL) | 100 (≈ 13.7 µg/mL) |
| CC1=C(C[Se]C(=O)c2ccccc2C)C(=O)c2ccccc2C1=O | 3.1 (≈ 1.19 µg/mL) | 3.1 (≈ 1.19 µg/mL) |
| CC1=C(C[Se]C(=O)c2ccc(F)cc2)C(=O)c2ccccc2C1=O | 3.1 (≈ 1.2 µg/mL) | 0.8 (≈ 0.31 µg/mL) |
| CCCCC(=O)[Se]CC1=C(C)C(=O)c2ccccc2C1=O | > 10 | > 10 |
| CC1=C(C[Se]C(=O)c2ccc(C)cc2)C(=O)c2ccccc2C1=O | > 10 | > 10 |
| COc1ccc(C(=O)[Se]CC2=C(C)C(=O)c3ccccc3C2=O)cc1 | > 10 | > 10 |
| CCCC(C)C(=O)[Se]CC1=C(C)C(=O)c2ccccc2C1=O (stereo not given) | > 10 | > 10 |
| CC1=C(C[Se]C(=O)c2ccc(Cl)cc2)C(=O)c2ccccc2C1=O | > 10 | > 10 |
